Laboratory results taken from ChEMBL document CHEMBL2417369, “Synthesis and evaluation of heteroaryl substituted diazaspirocycles as scaffolds to probe the ATP-binding site of protein kinases” (Bioorg Med Chem, 2013).

Tests used:
[1] = molecular target: Tyrosine-protein kinase ABL1 (Homo sapiens, UniProt P00519); assay: Inhibition of ABL (unknown origin) at 30 uM by microfluidic mobility shift assay relative to control
How it was run: (§1)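 Single-point screen in a 24-enzyme kinase panel using a microfluidic assay. Each compound was tested at […] with ATP at roughly the Km for each enzyme. The pan-AGC inhibitor H-89 served as an internal control on every plate.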

[2] = molecular target: T1, Serine/threonine-protein kinase Chk1 (Homo sapiens) (UniProt O14757); assay: Inhibition of CHK1 (unknown origin) at 30 uM by microfluidic mobility shift assay relative to control; how it was run: as §1
T1 sequence (whole entry): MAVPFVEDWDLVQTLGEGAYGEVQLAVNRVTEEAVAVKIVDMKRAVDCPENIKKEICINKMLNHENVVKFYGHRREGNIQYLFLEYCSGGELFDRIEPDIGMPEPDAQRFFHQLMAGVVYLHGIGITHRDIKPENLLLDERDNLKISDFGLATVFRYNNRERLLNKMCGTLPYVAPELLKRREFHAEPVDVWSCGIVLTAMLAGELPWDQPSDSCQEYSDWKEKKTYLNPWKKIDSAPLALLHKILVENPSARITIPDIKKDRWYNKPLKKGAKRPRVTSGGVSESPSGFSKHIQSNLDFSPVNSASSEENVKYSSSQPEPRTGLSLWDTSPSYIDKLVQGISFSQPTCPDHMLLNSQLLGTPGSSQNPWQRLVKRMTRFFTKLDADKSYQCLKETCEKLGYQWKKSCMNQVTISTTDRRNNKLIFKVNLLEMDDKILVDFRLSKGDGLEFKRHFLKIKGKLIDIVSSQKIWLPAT

[3] = molecular target: RAC-beta serine/threonine-protein kinase (Homo sapiens, UniProt P31751); assay: Inhibition of AKT2 (unknown origin) at 30 uM by microfluidic mobility shift assay relative to control; how it was run: as §1
[4] = molecular target: T2, Serine/threonine-protein kinase D2 (Homo sapiens) (UniProt Q9BZL6); assay: Inhibition of PKD2 (unknown origin) at 30 uM by microfluidic mobility shift assay relative to control; how it was run: as §1
T2 sequence (whole entry): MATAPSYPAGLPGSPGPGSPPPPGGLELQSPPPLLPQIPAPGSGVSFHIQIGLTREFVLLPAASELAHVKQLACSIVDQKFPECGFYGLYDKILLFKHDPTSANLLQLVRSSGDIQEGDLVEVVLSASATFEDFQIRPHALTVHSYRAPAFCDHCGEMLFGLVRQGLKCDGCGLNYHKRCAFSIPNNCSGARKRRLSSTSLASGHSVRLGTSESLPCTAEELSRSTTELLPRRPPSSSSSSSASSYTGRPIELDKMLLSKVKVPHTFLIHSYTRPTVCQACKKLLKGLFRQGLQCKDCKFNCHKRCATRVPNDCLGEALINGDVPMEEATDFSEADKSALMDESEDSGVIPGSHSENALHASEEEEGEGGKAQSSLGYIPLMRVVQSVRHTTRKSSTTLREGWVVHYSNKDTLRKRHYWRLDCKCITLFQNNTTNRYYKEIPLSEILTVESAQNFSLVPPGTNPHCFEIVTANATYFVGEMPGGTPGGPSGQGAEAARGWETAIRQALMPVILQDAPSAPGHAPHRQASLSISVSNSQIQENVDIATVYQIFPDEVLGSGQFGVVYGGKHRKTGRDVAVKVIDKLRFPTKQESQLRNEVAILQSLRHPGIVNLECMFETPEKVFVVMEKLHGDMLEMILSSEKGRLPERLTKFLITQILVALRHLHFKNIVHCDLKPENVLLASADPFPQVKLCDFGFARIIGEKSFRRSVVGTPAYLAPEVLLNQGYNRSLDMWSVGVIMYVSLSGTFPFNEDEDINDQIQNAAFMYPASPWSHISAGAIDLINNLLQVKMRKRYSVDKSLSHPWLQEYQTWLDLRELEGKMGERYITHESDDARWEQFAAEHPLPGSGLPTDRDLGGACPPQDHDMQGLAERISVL

[5] = molecular target: Mitogen-activated protein kinase 3 (Homo sapiens, UniProt P27361); assay: Inhibition of ERK1 (unknown origin) at 30 uM by microfluidic mobility shift assay relative to control; how it was run: as §1
[6] = molecular target: Ribosomal protein S6 kinase alpha-1 (Homo sapiens, UniProt Q15418); assay: Inhibition of RSK1 (unknown origin) at 30 uM by microfluidic mobility shift assay relative to control; how it was run: as §1
[7] = molecular target: Serine/threonine-protein kinase Chk2 (Homo sapiens, UniProt O96017); assay: Inhibition of CHK2 (unknown origin) at 30 uM by microfluidic mobility shift assay relative to control; how it was run: as §1
[8] = molecular target: Tyrosine-protein kinase Lck (Homo sapiens, UniProt P06239); assay: Inhibition of LCK (unknown origin) at 30 uM by microfluidic mobility shift assay relative to control; how it was run: as §1
[9] = molecular target: Ribosomal protein S6 kinase alpha-5 (Homo sapiens, UniProt O75582); assay: Inhibition of MSK1 (unknown origin) at 30 uM by microfluidic mobility shift assay relative to control; how it was run: as §1
[10] = molecular target: RAC-alpha serine/threonine-protein kinase (Homo sapiens, UniProt P31749); assay: Inhibition of AKT1 (unknown origin) at 30 uM by microfluidic mobility shift assay relative to control; how it was run: as §1
[11] = molecular target: Mitogen-activated protein kinase 14 (Homo sapiens) (UniProt Q16539); assay: Inhibition of p38alpha (unknown origin) at 30 uM by microfluidic mobility shift assay relative to control; how it was run: as §1
[12] = molecular target: Mitogen-activated protein kinase 1 (Homo sapiens, UniProt P28482); assay: Inhibition of ERK2 (unknown origin) at 30 uM by microfluidic mobility shift assay relative to control; how it was run: as §1
Homo sapiens = species: Homo sapiens; assay: Inhibition of PKA (unknown origin) at 30 uM by microfluidic mobility shift assay relative to control; how it was run: as §1
[13] = molecular target: Proto-oncogene tyrosine-protein kinase Src (Homo sapiens, UniProt P12931); assay: Inhibition of SRC (unknown origin) at 30 uM by microfluidic mobility shift assay relative to control; how it was run: as §1
[14] = molecular target: Tyrosine-protein kinase Fyn (Homo sapiens, UniProt P06241); assay: Inhibition of FYN (unknown origin) at 30 uM by microfluidic mobility shift assay relative to control; how it was run: as §1
[15] = molecular target: MAP kinase-activated protein kinase 2 (Homo sapiens) (UniProt P49137); assay: Inhibition of MK2 (unknown origin) at 30 uM by microfluidic mobility shift assay relative to control; how it was run: as §1
[16] = molecular target: Tyrosine-protein kinase Lyn (Homo sapiens, UniProt P07948); assay: Inhibition of LYN (unknown origin) at 30 uM by microfluidic mobility shift assay relative to control; how it was run: as §1
[17] = molecular target: Protein kinase C (PKC) (Homo sapiens) (UniProt O94806+P41743+P17252+P05129+Q05655+P05771+Q05513+Q02156+P24723+Q15139+Q04759); assay: Inhibition of PKC (unknown origin) at 30 uM by microfluidic mobility shift assay relative to control; how it was run: as §1
[18] = molecular target: Glycogen synthase kinase-3 beta (Homo sapiens, UniProt P49841); assay: Inhibition of GSK3beta (unknown origin) at 30 uM by microfluidic mobility shift assay relative to control; how it was run: as §1
[19] = molecular target: Insulin receptor (Homo sapiens) (UniProt P06213); assay: Inhibition of INSR (unknown origin) at 30 uM by microfluidic mobility shift assay relative to control; how it was run: as §1
Chain of Insulin receptor (Homo sapiens) (P06213 28-758 limits assumed): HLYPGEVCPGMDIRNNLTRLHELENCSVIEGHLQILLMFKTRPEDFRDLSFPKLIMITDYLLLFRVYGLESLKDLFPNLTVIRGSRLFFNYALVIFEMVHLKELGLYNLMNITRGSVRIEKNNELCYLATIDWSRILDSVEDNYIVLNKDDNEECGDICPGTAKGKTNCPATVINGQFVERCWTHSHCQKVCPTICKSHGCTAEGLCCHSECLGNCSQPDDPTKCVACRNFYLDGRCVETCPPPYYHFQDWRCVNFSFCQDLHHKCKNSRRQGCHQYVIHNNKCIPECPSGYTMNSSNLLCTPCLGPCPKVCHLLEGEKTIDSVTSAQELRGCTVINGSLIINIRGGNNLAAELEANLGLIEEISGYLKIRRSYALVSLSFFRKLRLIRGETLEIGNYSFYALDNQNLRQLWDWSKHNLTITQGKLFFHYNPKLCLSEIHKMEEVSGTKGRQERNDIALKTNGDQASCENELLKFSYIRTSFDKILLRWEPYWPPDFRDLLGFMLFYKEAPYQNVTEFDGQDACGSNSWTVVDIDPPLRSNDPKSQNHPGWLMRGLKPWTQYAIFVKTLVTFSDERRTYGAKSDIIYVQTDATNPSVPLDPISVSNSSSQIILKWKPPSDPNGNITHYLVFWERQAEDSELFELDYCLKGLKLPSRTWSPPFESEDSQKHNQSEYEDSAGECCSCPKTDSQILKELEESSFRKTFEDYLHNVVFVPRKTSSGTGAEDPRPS
Chain of Insulin receptor (Homo sapiens) (P06213 763-1382 limits assumed): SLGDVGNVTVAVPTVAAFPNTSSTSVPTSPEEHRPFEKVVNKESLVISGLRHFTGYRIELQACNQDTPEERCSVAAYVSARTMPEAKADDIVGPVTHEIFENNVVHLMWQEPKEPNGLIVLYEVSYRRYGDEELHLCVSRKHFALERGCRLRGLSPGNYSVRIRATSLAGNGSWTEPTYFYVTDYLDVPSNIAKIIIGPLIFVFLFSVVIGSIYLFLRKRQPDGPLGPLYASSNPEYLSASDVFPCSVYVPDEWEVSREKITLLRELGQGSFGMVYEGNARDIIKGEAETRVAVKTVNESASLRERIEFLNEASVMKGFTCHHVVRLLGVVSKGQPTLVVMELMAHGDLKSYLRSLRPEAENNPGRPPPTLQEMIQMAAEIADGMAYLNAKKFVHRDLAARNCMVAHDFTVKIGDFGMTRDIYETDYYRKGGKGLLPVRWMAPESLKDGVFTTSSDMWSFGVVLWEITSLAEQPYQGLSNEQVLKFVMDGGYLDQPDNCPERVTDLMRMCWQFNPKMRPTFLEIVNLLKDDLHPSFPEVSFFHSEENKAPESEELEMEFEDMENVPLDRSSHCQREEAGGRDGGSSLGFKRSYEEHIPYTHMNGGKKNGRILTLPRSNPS

Chain of Mitogen-activated protein kinase 1 (P28482 whole entry): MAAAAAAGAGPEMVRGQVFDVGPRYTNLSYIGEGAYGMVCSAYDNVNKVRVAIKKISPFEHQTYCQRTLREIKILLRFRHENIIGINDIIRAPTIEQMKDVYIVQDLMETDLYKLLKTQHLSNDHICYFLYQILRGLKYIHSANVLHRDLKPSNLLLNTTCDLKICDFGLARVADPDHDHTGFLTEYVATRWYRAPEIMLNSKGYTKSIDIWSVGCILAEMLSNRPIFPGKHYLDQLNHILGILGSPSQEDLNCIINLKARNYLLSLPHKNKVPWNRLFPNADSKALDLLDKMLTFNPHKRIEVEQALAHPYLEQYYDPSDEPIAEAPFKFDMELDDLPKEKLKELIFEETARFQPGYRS
Chain of Mitogen-activated protein kinase 3 (P27361 whole entry): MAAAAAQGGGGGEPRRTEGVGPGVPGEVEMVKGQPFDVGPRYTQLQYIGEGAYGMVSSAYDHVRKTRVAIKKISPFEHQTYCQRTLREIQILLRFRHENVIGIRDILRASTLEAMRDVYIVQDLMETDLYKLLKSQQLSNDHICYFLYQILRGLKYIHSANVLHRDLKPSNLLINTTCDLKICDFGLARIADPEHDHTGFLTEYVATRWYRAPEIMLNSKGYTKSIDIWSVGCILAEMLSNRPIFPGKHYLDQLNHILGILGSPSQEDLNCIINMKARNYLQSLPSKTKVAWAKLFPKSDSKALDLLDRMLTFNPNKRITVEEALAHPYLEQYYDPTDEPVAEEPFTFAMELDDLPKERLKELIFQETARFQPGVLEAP
Chain of Tyrosine-protein kinase Lck (P06239 2-509 limits assumed): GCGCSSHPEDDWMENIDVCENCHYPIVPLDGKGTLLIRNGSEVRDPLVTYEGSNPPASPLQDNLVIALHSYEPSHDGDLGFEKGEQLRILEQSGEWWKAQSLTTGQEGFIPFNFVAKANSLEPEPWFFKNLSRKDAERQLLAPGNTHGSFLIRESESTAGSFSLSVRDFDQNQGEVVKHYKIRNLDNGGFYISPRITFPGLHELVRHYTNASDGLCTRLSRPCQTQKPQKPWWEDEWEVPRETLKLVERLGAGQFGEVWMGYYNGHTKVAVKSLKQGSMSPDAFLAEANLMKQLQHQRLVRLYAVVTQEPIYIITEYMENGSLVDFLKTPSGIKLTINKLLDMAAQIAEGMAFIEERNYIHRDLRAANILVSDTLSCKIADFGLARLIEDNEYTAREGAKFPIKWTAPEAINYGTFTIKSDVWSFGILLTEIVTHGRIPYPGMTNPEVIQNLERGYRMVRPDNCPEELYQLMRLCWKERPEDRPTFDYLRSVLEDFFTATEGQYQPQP
Chain of Glycogen synthase kinase-3 beta (P49841 whole entry, looked up): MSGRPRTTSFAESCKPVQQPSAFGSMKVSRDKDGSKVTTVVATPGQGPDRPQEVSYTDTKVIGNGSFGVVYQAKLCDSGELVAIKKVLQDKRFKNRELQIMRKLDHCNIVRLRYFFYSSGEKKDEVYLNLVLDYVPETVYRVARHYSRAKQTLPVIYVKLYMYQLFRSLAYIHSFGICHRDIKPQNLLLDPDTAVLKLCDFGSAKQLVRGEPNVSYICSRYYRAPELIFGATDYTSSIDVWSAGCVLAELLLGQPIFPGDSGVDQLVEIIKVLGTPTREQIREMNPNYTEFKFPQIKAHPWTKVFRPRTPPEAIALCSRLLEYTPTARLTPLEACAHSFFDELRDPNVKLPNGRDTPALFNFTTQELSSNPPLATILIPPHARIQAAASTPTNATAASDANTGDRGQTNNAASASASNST
Chain of Tyrosine-protein kinase Lyn (P07948 2-512 limits assumed): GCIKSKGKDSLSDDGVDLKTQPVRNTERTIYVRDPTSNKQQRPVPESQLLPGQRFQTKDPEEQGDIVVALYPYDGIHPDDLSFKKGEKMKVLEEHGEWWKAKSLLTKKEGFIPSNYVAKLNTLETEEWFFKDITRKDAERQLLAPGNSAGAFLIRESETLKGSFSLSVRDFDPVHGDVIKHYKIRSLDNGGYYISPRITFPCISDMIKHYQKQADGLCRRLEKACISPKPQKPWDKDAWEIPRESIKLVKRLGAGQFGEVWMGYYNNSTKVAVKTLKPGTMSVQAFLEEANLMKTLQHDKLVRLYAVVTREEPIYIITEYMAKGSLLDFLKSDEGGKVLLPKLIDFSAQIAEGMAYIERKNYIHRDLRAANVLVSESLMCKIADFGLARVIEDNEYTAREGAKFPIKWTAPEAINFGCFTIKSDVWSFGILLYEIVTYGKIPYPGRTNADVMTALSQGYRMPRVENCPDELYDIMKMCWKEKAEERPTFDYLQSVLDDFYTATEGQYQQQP
Chain of RAC-alpha serine/threonine-protein kinase (P31749 whole entry): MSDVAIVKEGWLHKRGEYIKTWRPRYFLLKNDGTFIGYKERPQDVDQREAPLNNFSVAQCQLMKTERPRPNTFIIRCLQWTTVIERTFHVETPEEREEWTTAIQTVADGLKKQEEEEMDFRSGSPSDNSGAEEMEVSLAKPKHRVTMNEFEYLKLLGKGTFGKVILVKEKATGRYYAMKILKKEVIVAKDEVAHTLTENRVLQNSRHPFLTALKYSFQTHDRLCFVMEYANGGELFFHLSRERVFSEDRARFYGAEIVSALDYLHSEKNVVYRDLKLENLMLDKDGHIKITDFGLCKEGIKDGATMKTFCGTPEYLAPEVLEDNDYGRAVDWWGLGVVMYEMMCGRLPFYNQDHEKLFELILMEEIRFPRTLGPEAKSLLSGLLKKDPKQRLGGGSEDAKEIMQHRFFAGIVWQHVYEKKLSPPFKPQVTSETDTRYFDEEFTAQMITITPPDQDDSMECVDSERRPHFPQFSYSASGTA
Chain of Ribosomal protein S6 kinase alpha-1 (Q15418 whole entry): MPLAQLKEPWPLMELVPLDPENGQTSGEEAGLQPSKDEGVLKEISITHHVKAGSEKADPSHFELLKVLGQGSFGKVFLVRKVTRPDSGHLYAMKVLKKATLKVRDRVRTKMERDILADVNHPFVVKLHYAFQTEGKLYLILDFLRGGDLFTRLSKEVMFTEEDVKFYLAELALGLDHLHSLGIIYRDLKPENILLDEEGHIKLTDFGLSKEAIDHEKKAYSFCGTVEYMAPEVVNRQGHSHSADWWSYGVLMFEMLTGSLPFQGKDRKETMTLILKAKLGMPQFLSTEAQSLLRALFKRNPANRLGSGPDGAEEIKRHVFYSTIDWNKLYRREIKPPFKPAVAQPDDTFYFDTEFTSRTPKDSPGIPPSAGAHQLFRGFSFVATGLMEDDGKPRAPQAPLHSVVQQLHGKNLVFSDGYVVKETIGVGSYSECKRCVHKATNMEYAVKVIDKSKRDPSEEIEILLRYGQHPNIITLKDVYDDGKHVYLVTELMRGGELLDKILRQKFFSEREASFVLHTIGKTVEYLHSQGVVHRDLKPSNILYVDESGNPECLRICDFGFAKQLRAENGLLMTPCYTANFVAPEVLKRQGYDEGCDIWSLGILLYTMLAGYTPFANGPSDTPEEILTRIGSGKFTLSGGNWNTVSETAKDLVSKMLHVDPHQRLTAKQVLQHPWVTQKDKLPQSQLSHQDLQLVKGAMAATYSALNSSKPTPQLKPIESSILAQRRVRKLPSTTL

inhibition [1] | inhibition [2] | inhibition [3] | inhibition [4] | inhibition [5] | inhibition [6] | inhibition [7] | inhibition [8] | inhibition [9] | inhibition [10] | inhibition [11] | inhibition [12] | inhibition (Homo sapiens) | inhibition [13] | inhibition [14] | inhibition [15] | inhibition [16] | inhibition [17] | inhibition [18] | inhibition [19] | SMILES
33% | 26% | 6% | 17% | 41% | 46% | 28% | 37% | 45% | 25% | 3% | 35% | 67% | 41% | 36% | 15% | 34% | 7% | 66% | 2% | c1nc(N2CCC3(CCCOC3)CC2)c2nc[nH]c2n1
32% | 71% | 26% | 55% | 16% | 71% | 35% | 15% | 89% | 85% | 2% | 28% | 98% | 19% | 33% | 19% | 33% | 21% | 32% | 3% | c1nc(N2CCCC3(CCNCC3)C2)c2nc[nH]c2n1
7% | 4% | 13% | 16% | 10% | 42% | 8% | 15% | 58% | 15% | 10% | 17% | 80% | 6% | 5% | 0% | 10% | 12% | 19% | 4% | NC1(Cc2ccccc2)CCN(S(=O)(=O)c2cccc3cnccc23)CC1
20% | 17% | 6% | 5% | 12% | 45% | 25% | 35% | 35% | 16% | 6% | 18% | 55% | 32% | 33% | 10% | 21% | 2% | 40% | 8% | c1nc(N2CCC3(CCCCC3)CC2)c2nc[nH]c2n1
39% | 77% | 89% | 71% | 39% | 85% | 75% | 73% | 97% | 99% | 0% | 54% | 100% | 76% | 56% | 3% | 75% | 0% | 20% | 2% | c1ccc(C2CCNC3(CCN(c4ncnc5[nH]cnc45)CC3)C2)cc1 (racemic)

SMILES | inhibition [1] | inhibition [2] | inhibition [3] | inhibition [4] | inhibition [5] | inhibition [6] | inhibition [7] | inhibition [8] | inhibition [9] | inhibition [10] | inhibition [11] | inhibition [12] | inhibition (Homo sapiens) | inhibition [13] | inhibition [14] | inhibition [15] | inhibition [16] | inhibition [17] | inhibition [18] | inhibition [19]
O=S(=O)(c1cccc2cnccc12)N1CCC2(CCNC2)CC1 | 0% | 46% | 17% | 19% | 14% | 33% | 59% | 10% | 41% | 18% | 9% | 4% | 76% | 10% | 1% | 13% | 3% | 0% | 1% | 4%
OCC1CCC2(CCN(c3ncnc4[nH]cnc34)CC2)NC1 (racemic) | 15% | 27% | 38% | 45% | 31% | 74% | 56% | 15% | 88% | 80% | 14% | 32% | 98% | 34% | 1% | 22% | 16% | 0% | 21% | 17%
c1nc(N2CCC3(CCCCN3)CC2)c2nc[nH]c2n1 | 33% | 85% | 57% | 42% | 46% | 60% | 58% | 25% | 88% | 87% | 3% | 50% | 98% | 25% | 34% | 24% | 52% | 0% | 28% | 4%
c1nc(N2CCC3(CCCNC3)CC2)c2nc[nH]c2n1 | 82% | 97% | 87% | 91% | 55% | 81% | 72% | 64% | 98% | 98% | 0% | 50% | 100% | 70% | 63% | 74% | 70% | 41% | 49% | 4%
